In ChEMBL document CHEMBL3632509, “Inhibition of Inflammatory and Neuropathic Pain by Targeting a Mu Opioid Receptor/Chemokine Receptor5 Heteromer (MOR-CCR5)” (J Med Chem, 2015):
Active and inactive are the calls of the source.

Tests used:
Mus musculus [1] = assay: Antinociceptive activity in i.t dosed normal ICR-CD1 mouse assessed as withdrawal latency for radiant heat by tail flick assay; format: functional
Summary of the method: (§1)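 Male ICR-CD1 mice (17–25 g); LPS groups given LPS 1 mg/kg i.p. 24 h before testing, others untreated. Compound dissolved in 5% DMSO, diluted to <1% DMSO, given i.t. or i.c.v. in 5 µl to conscious mice. Radiant-heat tail flick, latency before and at peak time after drug, 10 s cut-off; %MPE = (test−control)/(10−control)×100. At least three groups of 8–10 mice per dose–response curve, each mouse used once.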

Mus musculus [2] = assay: Antinociceptive activity in i.c.v dosed normal ICR-CD1 mouse assessed as withdrawal latency for radiant heat by tail flick assay; format: functional; summary of the method: as §1
Mus musculus [3] = assay: Selectivity ratio of ED50 for antinociceptive activity in i.c.v dosed ICR-CD1 mouse to ED50 for i.t dosed ICR-CD1 mouse; format: functional
Summary of the method: (§2)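 Ratios compare i.c.v. with i.t. dosing, or untreated mice with LPS-pretreated mice (1 mg/kg i.p., 24 h). All mice are male ICR-CD1.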

Mus musculus [4] = assay: Toxicity in i.t dosed ICR-CD1 mouse at ED50 after 24 hrs; format: organism-based; conditions: in vivo, icv_or_intrathecal
Summary of the method: (§3)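 Acute tolerance in male ICR-CD1 mice, either untreated or given LPS 1 mg/kg i.p. 24 h before testing. The ED80–90 dose is given i.t. or i.c.v. (5 µl, <1% DMSO) on day 1. The same dose is given again 24 h later to the same mouse and retested by radiant-heat tail flick (10 s cut-off, %MPE).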

Mus musculus [5] = assay: Toxicity in i.c.v dosed ICR-CD1 mouse at ED50 after 24 hrs; format: organism-based; conditions: in vivo, icv_or_intrathecal; summary of the method: as §3
Mus musculus [6] = assay: Antinociceptive activity in i.t dosed LPS-induced ICR-CD1 mouse thermal hyperalgesia model assessed as withdrawal latency for radiant heat by tail flick assay; format: functional; summary of the method: as §1
Mus musculus [7] = assay: Antinociceptive activity in i.c.v dosed LPS-induced ICR-CD1 mouse thermal hyperalgesia model assessed as withdrawal latency for radiant heat by tail flick assay; format: functional; summary of the method: as §1
Mus musculus [8] = assay: Toxicity in i.t dosed LPS-induced ICR-CD1 mouse thermal hyperalgesia model at ED50 after 24 hrs; format: organism-based; conditions: in vivo, icv_or_intrathecal; summary of the method: as §3
Mus musculus [9] = assay: Toxicity in i.c.v dosed LPS-induced ICR-CD1 mouse thermal hyperalgesia model at ED50 after 24 hrs; format: organism-based; conditions: in vivo, icv_or_intrathecal; summary of the method: as §3
Mus musculus [10] = assay: Selectivity ratio of ED50 for antinociceptive activity in i.c.v dosed LPS-induced ICR-CD1 mouse thermal hyperalgesia model to ED50 for i.t dosed LPS-induced ICR-CD1 mouse thermal hyperalgesia model; format: functional; summary of the method: as §2
Mus musculus [11] = assay: Antinociceptive activity in i.t dosed LPS-induced ICR-CD1 mouse thermal hyperalgesia model assessed as withdrawal latency for radiant heat by tail flick assay relative to TAK-220 and N-((4aS,7S,7aR,12bS)-4a,9-Dihydroxy-3-methyl-2,3,4,4a,5,6,7,7a-octahydro-1H-4,12-methanobenzofuro[3,2-e][…]-7-yl)-2-((3,7,17-trioxo-5-oxa-2,8,16-triazaoctadecan-18-yl)oxy)acetamide combination; format: functional
Mus musculus [12] = assay: Antinociceptive activity in normal ICR-CD1 mouse assessed as withdrawal latency for radiant heat at 250 pmol, icv by tail flick assay; format: functional; summary of the method: as §1
Mus musculus [13] = assay: Antinociceptive activity in normal ICR-CD1 mouse assessed as withdrawal latency for radiant heat at 500 pmol, icv by tail flick assay; format: functional; summary of the method: as §1
Mus musculus [14] = organism: Mus musculus; assay: Antinociceptive activity in LPS-induced ICR-CD1 mouse thermal hyperalgesia model assessed as withdrawal latency for radiant heat at 500 pmol i.c.v by tail flick assay; format: functional; summary of the method: as §1
Mus musculus [15] = assay: Antinociceptive activity in i.t dosed LPS-induced ICR-CD1 mouse thermal hyperalgesia model assessed as withdrawal latency for radiant heat by tail flick assay relative to morphine; format: functional
Mus musculus [16] = assay: Selectivity ratio of ED50 for antinociceptive activity in i.t dosed normal ICR-CD1 mouse to ED50 for i.t dosed LPS-induced ICR-CD1 mouse thermal hyperalgesia model; format: functional; summary of the method: as §2
Mus musculus [17] = assay: Antinociceptive activity in i.t dosed LPS-induced ICR-CD1 mouse thermal hyperalgesia model assessed as withdrawal latency for radiant heat at ED50 by tail flick assay in presence of 45 mg/kg, ip minocycline; format: functional, organism-based
Summary of the method: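 Male ICR-CD1 mice get LPS 1 mg/kg i.p. and 24 h later minocycline HCl 45 mg/kg i.p. in distilled water. Test compound is given i.t. 4 h after minocycline. Antinociception is read by radiant-heat tail flick (10 s cut-off) as %MPE. The ED50 comes from a dose–response curve, groups of n=8.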

Mus musculus [18] = assay: Antinociceptive activity in normal ICR-CD1 mouse assessed as withdrawal latency for radiant heat at 1000 pmol, icv by tail flick assay; format: functional; summary of the method: as §1
Mus musculus [19] = organism: Mus musculus; assay: Antinociceptive activity in LPS-induced ICR-CD1 mouse thermal hyperalgesia model assessed as withdrawal latency for radiant heat at 1000 pmol i.c.v by tail flick assay; format: functional; summary of the method: as §1
[20] = molecular target: C-C chemokine receptor type 5 (Homo sapiens) (UniProt P51681); assay: Antagonist activity at CCR5 receptor (unknown origin) expressed in HEK293 cells assessed as inhibition of CCl5-induced calcium release at 1 uM by FLIPR assay; format: functional, cell-based
C-C chemokine receptor type 5 (Homo sapiens), sequence (P51681 whole entry, looked up): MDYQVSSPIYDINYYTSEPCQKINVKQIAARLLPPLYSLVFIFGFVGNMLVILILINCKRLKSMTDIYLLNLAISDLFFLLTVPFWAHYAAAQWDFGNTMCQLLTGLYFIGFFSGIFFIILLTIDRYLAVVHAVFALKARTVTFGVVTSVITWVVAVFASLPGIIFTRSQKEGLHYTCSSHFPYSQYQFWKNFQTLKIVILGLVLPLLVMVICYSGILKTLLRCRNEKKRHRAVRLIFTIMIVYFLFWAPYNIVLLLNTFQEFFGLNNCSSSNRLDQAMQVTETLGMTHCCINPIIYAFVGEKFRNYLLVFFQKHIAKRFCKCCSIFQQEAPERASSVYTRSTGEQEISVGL

Mus musculus [21] = organism: Mus musculus; assay: Antinociceptive activity in normal ICR-CD1 mouse assessed as withdrawal latency for radiant heat at 1000 pmol, it by tail flick assay; format: functional; summary of the method: as §1
Mus musculus [22] = organism: Mus musculus; assay: Antinociceptive activity in LPS-induced ICR-CD1 mouse thermal hyperalgesia model assessed as withdrawal latency for radiant heat at 1000 pmol i.t by tail flick assay; format: functional; summary of the method: as §1
Mus musculus [23] = assay: Antinociceptive activity in i.t dosed LPS-induced ICR-CD1 mouse thermal hyperalgesia model assessed as withdrawal latency for radiant heat at ED50 after 24 hrs by tail flick assay; format: functional; summary of the method: as §3
Mus musculus [24] = organism: Mus musculus; assay: Antinociceptive activity in normal ICR-CD1 mouse assessed as withdrawal latency for radiant heat at 500 pmol, it by tail flick assay; format: functional; summary of the method: as §1
Mus musculus [25] = assay: Antinociceptive activity in i.t dosed complete Freund's adjuvant-induced ICR-CD1 mouse mechanical hyperalgesia model by von Frey test; format: functional

## CNC(=O)COCC(=O)NCCCCCCCNC(=O)COCC(=O)N[C@H]1CC[C@@]2(O)[C@H]3Cc4ccc(O)c5c4[C@@]2(CCN3C)[C@H]1O5
Mus musculus [1]
  ED50: 113.3 pmol
Mus musculus [2]
  ED50: 108.2 pmol
Mus musculus [3]
  Ratio ED50: 0.95
Mus musculus [4]
  Activity: Toxic
Mus musculus [5]
  Activity: Toxic
Mus musculus [6]
  ED50: 21.29 pmol
Mus musculus [7]
  ED50: 168.9 pmol
Mus musculus [8]
  Activity: Toxic
Mus musculus [9]
  Activity: Toxic
Mus musculus [10]
  Ratio ED50: 7.93

## Cc1ccc(N(CCCN2CCC(Cc3ccc(C(N)=O)cc3)CC2)C(=O)C2CCN(C(=O)COCC(=O)NCCCCCCCNC(=O)COCC(=O)N[C@H]3CC[C@@]4(O)[C@H]5Cc6ccc(O)c7c6[C@@]4(CCN5C)[C@H]3O7)CC2)cc1Cl
Mus musculus [1]
  ED50: 166.4 pmol
Mus musculus [3]
  Ratio ED50: 1.5
Mus musculus [4]
  Activity: Toxic
Mus musculus [6]
  ED50: 11.41 pmol
Mus musculus [7]
  ED50: 692.4 pmol
Mus musculus [8]
  Activity: Non-toxic
Mus musculus [9]
  Activity: Toxic
Mus musculus [10]
  Ratio ED50: 60.68
Mus musculus [11]
  Selectivity Index: 4.5
Mus musculus [12]
  MPE: 35.9%

## Cc1ccc(N(CCCN2CCC(Cc3ccc(C(N)=O)cc3)CC2)C(=O)C2CCN(C(=O)COCC(=O)NCCCCCCCCCCNC(=O)COCC(=O)N[C@H]3CC[C@@]4(O)[C@H]5Cc6ccc(O)c7c6[C@@]4(CCN5C)[C@H]3O7)CC2)cc1Cl
Mus musculus [1]
  ED50: 45.75 pmol
Mus musculus [13]
  MPE: 49.7%
Mus musculus [4]
  Activity: Non-toxic
Mus musculus [6]
  ED50: 0.01461 pmol
Mus musculus [14]
  MPE: 41.1%
Mus musculus [8]
  Activity: Non-toxic
Mus musculus [15]
  fold change (FC): 1500
Mus musculus [11]
  Selectivity Index: 3559
Mus musculus [16]
  Selectivity Index: 3000
Mus musculus [17]
  Activity: inactive

## Cc1ccc(N(CCCN2CCC(Cc3ccc(C(N)=O)cc3)CC2)C(=O)C2CCN(C(=O)COCC(=O)NCCCCCNC(=O)COCC(=O)N[C@H]3CC[C@@]4(O)[C@H]5Cc6ccc(O)c7c6[C@@]4(CCN5C)[C@H]3O7)CC2)cc1Cl
Mus musculus [1]
  ED50: 370.6 pmol
Mus musculus [2]
  ED50: 358.2 pmol
Mus musculus [3]
  Ratio ED50: 3.14
Mus musculus [4]
  Activity: Toxic
Mus musculus [5]
  Activity: Toxic
Mus musculus [6]
  ED50: 10.92 pmol
Mus musculus [7]
  ED50: 187.1 pmol
Mus musculus [8]
  Activity: Non-toxic
Mus musculus [9]
  Activity: Toxic
Mus musculus [10]
  Ratio ED50: 6.38
Mus musculus [11]
  Selectivity Index: 4.8

## Cc1ccc(N(CCCN2CCC(Cc3ccc(C(N)=O)cc3)CC2)C(=O)C2CCN(C(=O)COCC(=O)NCCCCCCCCCCCCNC(=O)COCC(=O)N[C@H]3CC[C@@]4(O)[C@H]5Cc6ccc(O)c7c6[C@@]4(CCN5C)[C@H]3O7)CC2)cc1Cl
Mus musculus [1]
  ED50: 336.9 pmol
Mus musculus [18]
  MPE: 27.6%
Mus musculus [3]
  Ratio ED50: 2.97
Mus musculus [4]
  Activity: Toxic
Mus musculus [6]
  ED50: 122.7 pmol
Mus musculus [19]
  MPE: 55.7%
Mus musculus [8]
  Activity: Toxic
Mus musculus [11]
  Selectivity Index: 0.4

## CC(=O)N1CCC(C(=O)N(CCCN2CCC(Cc3ccc(C(N)=O)cc3)CC2)c2ccc(C)c(Cl)c2)CC1
[20]
  Activity: Active
Mus musculus [21]
  MPE: 34.2%
Mus musculus [18]
  MPE: 26.2%
Mus musculus [3]
  Ratio ED50: 1
Mus musculus [22]
  MPE: 49%
Mus musculus [19]
  MPE: 7.6%
Mus musculus [10]
  Ratio ED50: 6.48

## Cc1ccc(N(CCCN2CCC(Cc3ccc(C(N)=O)cc3)CC2)C(=O)C2CCN(C(=O)COCC(=O)NCCCCCCCCCNC(=O)COCC(=O)N[C@H]3CC[C@@]4(O)[C@H]5Cc6ccc(O)c7c6[C@@]4(CCN5C)[C@H]3O7)CC2)cc1Cl
Mus musculus [1]
  ED50: 15.83 pmol
Mus musculus [18]
  MPE: 54.5%
Mus musculus [3]
  Ratio ED50: 63.98
Mus musculus [4]
  Activity: Non-toxic
Mus musculus [6]
  ED50: 8.43 pmol
Mus musculus [19]
  MPE: 63.1%
Mus musculus [23]
  MPE: 24%
Mus musculus [10]
  Ratio ED50: 118.62
Mus musculus [11]
  Selectivity Index: 6.2

## Cc1ccc(N(CCCN2CCC(Cc3ccc(C(N)=O)cc3)CC2)C(=O)C2CCN(C(=O)COCC(=O)NCCNC(=O)COCC(=O)N[C@H]3CC[C@@]4(O)[C@H]5Cc6ccc(O)c7c6[C@@]4(CCN5C)[C@H]3O7)CC2)cc1Cl
Mus musculus [1]
  ED50: 32.34 pmol
Mus musculus [2]
  ED50: 106.6 pmol
Mus musculus [3]
  Ratio ED50: 3.29
Mus musculus [4]
  Activity: Non-toxic
Mus musculus [5]
  Activity: Toxic
Mus musculus [6]
  ED50: 10.6 pmol
Mus musculus [7]
  ED50: 56.41 pmol
Mus musculus [8]
  Activity: Non-toxic
Mus musculus [9]
  Activity: Toxic
Mus musculus [10]
  Ratio ED50: 5.32
Mus musculus [11]
  Selectivity Index: 4.9

## CNC(=O)COCC(=O)NCCCCCCCNC(=O)COCC(=O)N1CCC(C(=O)N(CCCN2CCC(Cc3ccc(C(N)=O)cc3)CC2)c2ccc(C)c(Cl)c2)CC1
Mus musculus [24]
  MPE: 28.1%
Mus musculus [13]
  MPE: 43.9%
Mus musculus [22]
  MPE: 32.4%
Mus musculus [19]
  MPE: 51.9%

## CNC(=O)COCC(=O)N1CCC(C(=O)N(CCCN2CCC(Cc3ccc(C(N)=O)cc3)CC2)c2ccc(C)c(Cl)c2)CC1
[20]
  Activity: Active

## CN1CC[C@]23c4c5ccc(O)c4O[C@H]2[C@@H](O)C=C[C@H]3[C@H]1C5 [MORPHINE]
Mus musculus [1]
  ED50: 27 pmol
Mus musculus [3]
  Ratio ED50: 11
Mus musculus [6]
  ED50: 35 pmol
Mus musculus [10]
  Ratio ED50: 8
Mus musculus [25]
  ED50: 15 pmol
